# Experimental data: ChEMBL document CHEMBL1944580, “Synthesis of novel sulfonamide-1,2,4-triazoles, 1,3,4-thiadiazoles and 1,3,4-oxadiazoles, as potential antibacterial and antifungal agents. Biological evaluation and conformational analysis studies” (2012)
# Tests used:
# Staphylococcus aureus [1] = experiment: Antibacterial activity against Staphylococcus aureus ATCC 6538 after 24 hrs by micro dilution method; type: functional; conditions: ATCC 6538, 24 h
# Procedure, shortened: (§1)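 Microdilution MIC in 96-well plates. Bacterial suspensions adjusted in sterile saline to 1.0 × 10^5 CFU/ml, giving 1.0 × 10^4 cfu per well in LB broth. Compounds tested at up to 1 mg/ml. Plates incubated 24 h. MIC taken as the lowest concentration with no visible growth under a binocular microscope. OD at 655 nm was also read against a blank and the positive control. Streptomycin and ampicillin were the positive controls.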
# Bacillus cereus [2] = experiment: Antibacterial activity against Bacillus cereus clinical isolate after 24 hrs by micro dilution method; type: functional; procedure, shortened: as §1
# Micrococcus flavus [3] = experiment: Antibacterial activity against Micrococcus flavus ATCC 10240 after 24 hrs by micro dilution method; type: functional; conditions: ATCC 10240, 24 h; procedure, shortened: as §1
# Listeria monocytogenes [4] = experiment: Antibacterial activity against Listeria monocytogenes NCTC 7973 after 24 hrs by micro dilution method; type: functional; conditions: NCTC 7973, 24 h; procedure, shortened: as §1
# Pseudomonas aeruginosa [5] = experiment: Antibacterial activity against Pseudomonas aeruginosa ATCC 27853 after 24 hrs by micro dilution method; type: functional; conditions: ATCC 27853, 24 h; procedure, shortened: as §1
# Enterobacter cloacae [6] = experiment: Antibacterial activity against Enterobacter cloacae human isolate after 24 hrs by micro dilution method; type: functional; procedure, shortened: as §1
# Salmonella typhimurium [7] = experiment: Antibacterial activity against Salmonella Typhimurium ATCC 13311 after 24 hrs by micro dilution method; type: functional, Salmonella enterica subsp. enterica serovar Typhimurium; conditions: Salmonella enterica, ATCC 13311, 24 h; procedure, shortened: as §1
# Escherichia coli [8] = experiment: Antibacterial activity against Escherichia coli ATCC 35210 after 24 hrs by micro dilution method; type: functional; conditions: ATCC 35210, 24 h; procedure, shortened: as §1
# Staphylococcus aureus [9] = experiment: Antibacterial activity against Staphylococcus aureus ATCC 6538 treated for 24 hrs followed by sub-cultivated for 72 hrs by micro dilution method; type: functional
# Procedure, shortened: (§2)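 2 µl from each well was serially subcultured into 100 µl fresh broth per well and incubated a further 72 h. MBC is the lowest concentration with no visible growth, taken as 99.5% killing of the original inoculum. Streptomycin and ampicillin were the positive controls.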
# Bacillus cereus [10] = experiment: Antibacterial activity against Bacillus cereus clinical isolate treated for 24 hrs followed by sub-cultivated for 72 hrs by micro dilution method; type: functional; procedure, shortened: as §2
# Micrococcus flavus [11] = experiment: Antibacterial activity against Micrococcus flavus ATCC 10240 treated for 24 hrs followed by sub-cultivated for 72 hrs by micro dilution method; type: functional; procedure, shortened: as §2
# Listeria monocytogenes [12] = experiment: Antibacterial activity against Listeria monocytogenes NCTC 7973 treated for 24 hrs followed by sub-cultivated for 72 hrs by micro dilution method; type: functional; procedure, shortened: as §2
# Pseudomonas aeruginosa [13] = experiment: Antibacterial activity against Pseudomonas aeruginosa ATCC 27853 treated for 24 hrs followed by sub-cultivated for 72 hrs by micro dilution method; type: functional; procedure, shortened: as §2
# Enterobacter cloacae [14] = experiment: Antibacterial activity against Enterobacter cloacae human isolate treated for 24 hrs followed by sub-cultivated for 72 hrs by micro dilution method; type: functional; procedure, shortened: as §2
# Salmonella typhimurium [15] = experiment: Antibacterial activity against Salmonella Typhimurium ATCC 13311 treated for 24 hrs followed by sub-cultivated for 72 hrs by micro dilution method; type: functional, Salmonella enterica subsp. enterica serovar Typhimurium; conditions: Salmonella enterica; procedure, shortened: as §2
# Escherichia coli [16] = experiment: Antibacterial activity against Escherichia coli ATCC 35210 treated for 24 hrs followed by sub-cultivated for 72 hrs by micro dilution method; type: functional; procedure, shortened: as §2
# Talaromyces funiculosus [17] = experiment: Antifungal activity against Penicillium funiculosum ATCC 36839 after 72 hrs by serial dilution method; type: functional; conditions: ATCC 36839, 72 h
# Procedure, shortened: (§3)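 Modified microdilution MIC. Spores were washed from malt agar cultures with sterile 0.85% saline containing 0.1% Tween 80 and adjusted to about 1.0 × 10^5 per 100 µl well in malt broth. Compounds were dissolved in DMSO (1 mg/ml). Plates incubated 72 h at 28 °C. MIC is the lowest concentration with no visible growth under a binocular microscope. Bifonazole and ketoconazole were the references.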
# Penicillium ochrochloron [18] = experiment: Antifungal activity against Penicillium ochrochloron ATCC 9112 after 72 hrs by serial dilution method; type: functional; conditions: ATCC 9112, 72 h; procedure, shortened: as §3
# Trichoderma viride [19] = experiment: Antifungal activity against Trichoderma viride IAM 5061 after 72 hrs by serial dilution method; type: functional; conditions: IAM 5061, 72 h; procedure, shortened: as §3
# Aspergillus fumigatus [20] = experiment: Antifungal activity against Aspergillus fumigatus human isolate after 72 hrs by serial dilution method; type: functional; procedure, shortened: as §3
# Aspergillus niger [21] = experiment: Antifungal activity against Aspergillus niger ATCC 6275 after 72 hrs by serial dilution method; type: functional; conditions: ATCC 6275, 72 h; procedure, shortened: as §3
# Aspergillus flavus [22] = experiment: Antifungal activity against Aspergillus flavus ATCC 9643 after 72 hrs by serial dilution method; type: functional; conditions: ATCC 9643, 72 h; procedure, shortened: as §3
# Aspergillus versicolor [23] = experiment: Antifungal activity against Aspergillus versicolor ATCC 11730 after 72 hrs by serial dilution method; type: functional; conditions: ATCC 11730, 72 h; procedure, shortened: as §3
# Fulvia fulva [24] = experiment: Antifungal activity against Fulvia fulva after 72 hrs by serial dilution method; type: functional; procedure, shortened: as §3
# Talaromyces funiculosus [25] = experiment: Antifungal activity against Penicillium funiculosum ATCC 36839 treated for 72 hrs followed by sub-cultivated for 5 days by serial dilution method; type: functional
# Procedure, shortened: (§4)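 MFC obtained after the 72 h, 28 °C malt-broth microdilution (spore inoculum about 1.0 × 10^5 per well, compounds from 1 mg/ml DMSO). 2 µl was serially subcultured into 100 µl broth per well and incubated a further 5 days at 28 °C. MFC is the lowest concentration with no visible growth, taken as 99.5% killing of the original inoculum.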
# Penicillium ochrochloron [26] = experiment: Antifungal activity against Penicillium ochrochloron ATCC 9112 treated for 72 hrs followed by sub-cultivated for 5 days by serial dilution method; type: functional; procedure, shortened: as §4
# Trichoderma viride [27] = experiment: Antifungal activity against Trichoderma viride IAM 5061 treated for 72 hrs followed by sub-cultivated for 5 days by serial dilution method; type: functional; procedure, shortened: as §4
# Aspergillus fumigatus [28] = experiment: Antifungal activity against Aspergillus fumigatus human isolate treated for 72 hrs followed by sub-cultivated for 5 days by serial dilution method; type: functional; procedure, shortened: as §4
# Aspergillus niger [29] = experiment: Antifungal activity against Aspergillus niger ATCC 6275 treated for 72 hrs followed by sub-cultivated for 5 days by serial dilution method; type: functional; procedure, shortened: as §4
# Aspergillus flavus [30] = experiment: Antifungal activity against Aspergillus flavus ATCC 9643 treated for 72 hrs followed by sub-cultivated for 5 days by serial dilution method; type: functional; procedure, shortened: as §4
# Aspergillus versicolor [31] = experiment: Antifungal activity against Aspergillus versicolor ATCC 11730 treated for 72 hrs followed by sub-cultivated for 5 days by serial dilution method; type: functional; procedure, shortened: as §4
# Fulvia fulva [32] = experiment: Antifungal activity against Fulvia fulva treated for 72 hrs followed by sub-cultivated for 5 days by serial dilution method; type: functional; procedure, shortened: as §4
Compound,MIC (Staphylococcus aureus [1]) [µM],MIC (Bacillus cereus [2]) [µM],MIC (Micrococcus flavus [3]) [µM],MIC (Listeria monocytogenes [4]) [µM],MIC (Pseudomonas aeruginosa [5]) [µM],MIC (Enterobacter cloacae [6]) [µM],MIC (Salmonella typhimurium [7]) [µM],MIC (Escherichia coli [8]) [µM],MBC (Staphylococcus aureus [9]) [µM],MBC (Bacillus cereus [10]) [µM],MBC (Micrococcus flavus [11]) [µM],MBC (Listeria monocytogenes [12]) [µM],MBC (Pseudomonas aeruginosa [13]) [µM],MBC (Enterobacter cloacae [14]) [µM],MBC (Salmonella typhimurium [15]) [µM],MBC (Escherichia coli [16]) [µM],MIC (Talaromyces funiculosus [17]) [µM],MIC (Penicillium ochrochloron [18]) [µM],MIC (Trichoderma viride [19]) [µM],MIC (Aspergillus fumigatus [20]) [µM],further results
COc1cc(Cc2n[nH]c(=S)n2C)c(S(=O)(=O)N(C)C)cc1OC,270,270,270,270,540,270,270,540,540,540,540,270,540,270,270,540,140,140,70,140,MIC (Aspergillus niger [21]): 70 µM; MIC (Aspergillus flavus [22]): 70 µM; MIC (Aspergillus versicolor [23]): 140 µM; MIC (Fulvia fulva [24]): 70 µM; MFC (Talaromyces funiculosus [25]): 270 µM; MFC (Penicillium ochrochloron [26]): 270 µM; MFC (Trichoderma viride [27]): 140 µM; MFC (Aspergillus fumigatus [28]): 270 µM; MFC (Aspergillus niger [29]): 140 µM; MFC (Aspergillus flavus [30]): 140 µM; MFC (Aspergillus versicolor [31]): 270 µM; MFC (Fulvia fulva [32]): 140 µM
CCNc1nnc(Cc2cc(OC)c(OC)cc2S(=O)(=O)N(C)C)s1,520,260,260,520,260,520,260,260,520,260,520,520,260,520,260,260,130,130,70,130,MIC (Aspergillus niger [21]): 130 µM; MIC (Aspergillus flavus [22]): 130 µM; MIC (Aspergillus versicolor [23]): 260 µM; MIC (Fulvia fulva [24]): 70 µM; MFC (Talaromyces funiculosus [25]): 260 µM; MFC (Penicillium ochrochloron [26]): 260 µM; MFC (Trichoderma viride [27]): 130 µM; MFC (Aspergillus fumigatus [28]): 260 µM; MFC (Aspergillus niger [29]): 260 µM; MFC (Aspergillus flavus [30]): 260 µM; MFC (Aspergillus versicolor [31]): 520 µM; MFC (Fulvia fulva [32]): 70 µM
